One series concerns H9c2. The series is described as follows: Cytotoxicity against rat H9c2 cells assessed as reduction in cell viability. It counts as cell-based.
Series [1] in a line: Selectivity index, ratio of IC50 for rat H9c2 cells to IC50 for antitrypanosomal activity against Trypanosoma cruzi Tulahuen trypomastigotes beta-galactosidase infected in rat H9c2 cells. The series is classed as toxicity, cell-based. The conditions noted are these: read-out: Ratio IC50.
In series [2] the test system is Trypanosoma cruzi. The series is described as follows: Antitrypanosomal activity against Trypanosoma cruzi Tulahuen trypomastigotes beta-galactosidase infected in rat H9c2 cells measured after 72 hrs by DRAQ5 DNA dye based confocal microscopic analysis. The conditions noted are these: H9c2, 72 h. The series is classed as functional, organism-based.
The test system of series [3] is Trypanosoma cruzi. As to the kind of experiment: Antitrypanosomal activity against Trypanosoma cruzi Tulahuen C4 trypomastigotes harboring beta-galactosidase infected in mouse 3T3 cells after 90 mins by luminescence based assay. It counts as functional, organism-based. The conditions noted are these: Tulahuen C4, NIH3T3, 1.5 h.
A short description of series [4]: Intrinsic clearance in human liver microsomes at 0.5 uM in presence of NADPH measured up to 45 mins by UPLC/MS/MS analysis. The series is classed as ADME, Microsome. The conditions noted are these: 0.75 h. The method, boiled down: (§1)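 Compound at 0.5 μM was incubated with male CD1 mouse or human liver microsomes (0.5 mg/mL in 50 mM potassium phosphate, pH 7.4). The reaction was started with excess NADPH. Samples were taken at 0 and serial times up to 45 min, quenched in acetonitrile with internal standard and analysed by UPLC/MS/MS. Clint (mL/min/g tissue) was derived from t1/2 of parent remaining. Midazolam was the positive control.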
For orientation: Liver microsomes are vesicles of endoplasmic reticulum, rich in cytochrome P450 enzymes.

Series [5] can be described thus: Intrinsic clearance in CD-1 mouse liver microsomes at 0.5 uM in presence of NADPH measured up to 45 mins by UPLC/MS/MS analysis. It counts as ADME, Microsome. The settings on record: 0.75 h. In outline:
as §1

Series [6] can be described thus: Drug level in C57BL/6 mouse treated with 50 mg/kg, po N-(5-Fluoro-6-(trifluoromethyl)benzothiazol-2-yl)cyclopropanecarboxamide administered as suspension via gavage assessed as compound formation after 15 mins to 24 hrs by LC-MS/Ms analysis. It counts as ADME, organism-based. The settings on record: in vivo. In outline:
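Female C57BL/6 mice (n=3) were gavaged with 50 mg/kg parent compound as a 1% methylcellulose suspension. Whole blood was sampled at 15, 30, 45 min and 1, 2, 4, 8 and 24 h, diluted 1/2 with water and frozen.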

These results are taken from ChEMBL document CHEMBL4321829, “Chagas Disease Drug Discovery: Multiparametric Lead Optimization against Trypanosoma cruzi in Acylaminobenzothiazole Series” (J Med Chem, 2019).

Bounds are passed on as bounds.

One may read the IC50 as the concentration at which inhibition is half-maximal. As for `CNS(=O)(=O)c1cc2sc(NC(=O)C3CC3)nc2cc1F`, the results for the half-inhibitory concentration (IC50) with H9c2 and with Trypanosoma cruzi [2] were above 50 µM and 26 µM, respectively. Besides, in series [1], the selectivity ratio is above 2.
For `Clc1ccc2nc(NCC3CC3)sc2c1` the same measures were above 50 µM, 27 µM and above 2.
For `O=C(Nc1nc2cc(C(F)(F)F)c(F)cc2s1)C1CC1` the same measures were 46 µM, 35 µM and 1.
Take `CC(=O)N(CCCN(C)C)c1nc2ccc(C)cc2s1`: the IC50 in the series with Trypanosoma cruzi [3] is 0.236 µM.
As for `N#Cc1cc2nc(NC(=O)C3CC3)sc2cc1C(F)(F)F`, the IC50 in the series on H9c2 is 15.5 µM; with Trypanosoma cruzi [2] it was above 50 µM.
Turning to `O=C(Nc1nc2cccc(Cl)c2s1)C1CC1`, the IC50 is above 50 µM with H9c2 and 24 µM in the series on Trypanosoma cruzi [2]. Also, in series [1], the selectivity ratio was above 2.
Taken in the same sequence, the figures for `O=C(Nc1nc2ccc(OC(F)(F)F)cc2s1)C1CC1` were 5 µM, 0.19 µM and 28.
As to `CC(C)(F)C(=O)Nc1nc2cc(F)c(C(F)(F)F)cc2s1`, the half-inhibitory concentration (IC50) is above 50 µM in the series on H9c2 and 1 µM in the series with Trypanosoma cruzi [2]. Further, the selectivity ratio in series [1] is above 50.
For the compound `O=C(C1CC1)N(CCO)c1nc2ccc(Cl)cc2s1`, the half-maximal inhibitory concentration (IC50) in the series with H9c2 and in the series on Trypanosoma cruzi [2] was above 50 µM throughout. The selectivity ratio in series [1] stood at 1.
In the case of `O=C(Nc1nc2c(Cl)cccc2s1)C1CC1`, the IC50 in the series on H9c2 and in the series with Trypanosoma cruzi [2] was above 50 µM throughout.
Consider `CCc1ccc2nc(NC(=O)C3CC3)sc2c1`, for which the IC50 is above 50 µM with H9c2 and 0.14 µM in the series with Trypanosoma cruzi [2]. For the same compound, the selectivity ratio in series [1] is above 357. Further, the CLH in series [4] was 10.4 mL/min/g; in series [5], 125 mL/min/g.
With `CC(C)(C)C(=O)Nc1nc2ccc(Cl)cc2s1`, the IC50 in the series on H9c2 is above 50 µM; in the series on Trypanosoma cruzi [2], 0.95 µM. Besides, the selectivity ratio in series [1] was above 52.
For `CCN(C(=O)C1CC1)c1nc2ccc(Cl)cc2s1` the same measures were above 50 µM, above 50 µM and 1.
For `O=C(CC1CC1)Nc1nc2ccc(Cl)cc2s1` the same measures were above 50 µM, 5.4 µM and above 9.
For `CCCCN(C(=O)C1CC1)c1nc2ccc(Cl)cc2s1` the same measures were above 50 µM, above 50 µM and 1.
Turning to `CCS(=O)(=O)c1cc2sc(NC(=O)C3CC3)nc2cc1F`, the results for the IC50 with H9c2 and with Trypanosoma cruzi [2] were above 50 µM and 42 µM, respectively. In addition, the selectivity ratio in series [1] is above 1.
Turning to `CN(C(=O)C1CC1)c1nc2ccc(Cl)cc2s1`, the concentration for half-maximal inhibition (IC50) in the series with H9c2 is above 50 µM; in the series on Trypanosoma cruzi [2] it was 25 µM. Besides, the selectivity ratio in series [1] is above 2.
On to `O=C(Nc1nc2cc(Cl)ccc2s1)C1CC1`, for which the results for the half-maximal inhibitory concentration (IC50) in the series with H9c2 and in the series with Trypanosoma cruzi [2] were above 50 µM and 0.32 µM, respectively. Besides, the selectivity ratio in series [1] was above 158.
For `N#Cc1cc2sc(NC(=O)C3CC3)nc2cc1F` the same measures were above 50 µM, 2.3 µM and above 22.
In the case of `O=C(Nc1nc2ccc(Cl)cc2s1)C1CCC1`, the IC50 was above 50 µM with H9c2 and 1.32 µM with Trypanosoma cruzi [2]. The selectivity ratio in series [1] is above 38.
Taken in the same sequence, the figures for `CC(C)c1ccc2nc(NC(=O)C3CC3)sc2c1` were above 50 µM, 1.19 µM and above 50.
Taken in the same sequence, the figures for `Cc1cc2nc(NC(=O)C3CC3)sc2cc1C(F)(F)F` were 36 µM, 26 µM and 1.
For the compound `O=C(Nc1nc2ccc(Cl)cc2s1)C1CC1`, the half-maximal inhibitory concentration (IC50) in the series with H9c2 is above 50 µM; in the series with Trypanosoma cruzi [2] it was 0.63 µM; with Trypanosoma cruzi [3], 0.119 µM. Besides, in series [1], the selectivity ratio was above 80. Further, the CLH in series [4] was found to be 9.57 mL/min/g; in series [5] it was 2.51 mL/min/g.
As to `Nc1nc2cc(F)c(C(F)(F)F)cc2s1`, in series [6], the Drug metabolism result was “Metabolite_Detected”.
Turning to `O=C(Nc1nc2ccc(F)cc2s1)C1CC1`, the results for the IC50 in the series with H9c2 and in the series with Trypanosoma cruzi [2] were above 50 µM and 4.22 µM, respectively. Besides, in series [1], the selectivity ratio is above 12.
Taken in the same sequence, the figures for `Cc1ccc2nc(NC(=O)C3CC3)sc2c1` were above 50 µM, 4.52 µM and above 11.
Taken in the same sequence, the figures for `CCOc1ccc2nc(NC(=O)C3CC3)sc2c1` were above 50 µM, 2.5 µM and above 20.
Taken in the same sequence, the figures for `CC(C)C(=O)Nc1nc2ccc(Cl)cc2s1` were above 50 µM, 0.41 µM and above 123.
`O=C(Nc1nc2ccc(Cl)cc2s1)C1COC1`: the figures for the concentration for half-maximal inhibition (IC50) in the series on H9c2 and in the series with Trypanosoma cruzi [2] were above 50 µM and 4.4 µM, respectively. Besides, in series [1], the selectivity ratio was above 11.
Regarding `O=S(=O)(Nc1nc2ccc(C(F)(F)F)cc2s1)C1CC1`, the IC50 is 6.6 µM in the series with H9c2 and above 50 µM in the series on Trypanosoma cruzi [2]. The selectivity ratio in series [1] is below 0.13.
For `CCCC(=O)Nc1nc2ccc(Cl)cc2s1` the same measures were above 50 µM, 4.73 µM and above 11.
Turning to `O=C(Nc1nc2ccc(C(F)(F)F)cc2s1)C1CC1`, the values for the IC50 in the series on H9c2 and in the series with Trypanosoma cruzi [2] were above 50 µM and 0.1 µM, respectively. Moreover, in series [1], the selectivity ratio was above 500. The figures for the CLH in series [4] and in series [5] were 0.94 mL/min/g and 2.71 mL/min/g, respectively.
On to `O=C(Nc1nc2ccc([N+](=O)[O-])cc2s1)C1CC1`, for which the IC50 in the series on H9c2 was above 50 µM; in the series on Trypanosoma cruzi [2], 0.04 µM. Further, the selectivity ratio in series [1] was above 1200. The CLH in series [4] is 1.57 mL/min/g; in series [5], 3.06 mL/min/g.
Regarding `CC(C)(C)c1ccc2nc(NC(=O)C3CC3)sc2c1`, the values for the IC50 in the series with H9c2 and with Trypanosoma cruzi [2] were 32 µM and 7.85 µM, respectively. The selectivity ratio in series [1] stood at 4.
Taken in the same sequence, the figures for `CC(C)C(=O)Nc1nc2cc(F)c(C(F)(F)F)cc2s1` were above 50 µM, 0.25 µM and above 200.
`CN(C)CCCN(C(=O)c1nc2ccccc2s1)c1nc2ccc(F)cc2s1`: the midpoint of inhibition with Trypanosoma cruzi [3], the IC50, lay at 0.1 µM.
As to `CC(C)(F)C(=O)Nc1nc2ccc(C(F)(F)F)cc2s1`, the IC50 with H9c2 was above 50 µM; in the series with Trypanosoma cruzi [2] it was 0.13 µM. Further, the selectivity ratio in series [1] is above 384.
For `O=C(Nc1nc2ccc(Cl)cc2s1)C1CCOC1` (centres undefined) the same measures were above 50 µM, 4.4 µM and above 11.
Taken in the same sequence, the figures for `O=C(CCO)Nc1nc2ccc(Cl)cc2s1` were above 50 µM, 14 µM and above 3.
Taken in the same sequence, the figures for `FC(F)(F)c1ccc2nc(N/N=C/C3CC3)sc2c1` were 13 µM, 2.4 µM and 5.
Regarding `COc1cc2nc(NC(=O)C3CC3)sc2cc1C(F)(F)F`, the half-maximal inhibitory concentration (IC50) in the series on H9c2 is above 50 µM; in the series with Trypanosoma cruzi [2], 20 µM. For the same compound, in series [1], the selectivity ratio was above 2.5.
